Pf Dd2 inh – blocks growth of Plasmodium falciparum Dd2 parasites; P. falciparum Dd2 growth, SYBR Green, 72 h; active compounds read low; activity change, % at 10 µM; hit rate 2.3% among 94,000; in the data active means activity change below about -80%; inconclusive means no clear call, values can overlap the other calls
KDM4C inh – inhibitors of human demethylase GASC-1 KDM4C | Q9H3R0 | GST-KDM4C 2-372, H3K9me3 peptide, LANCE TR-FRET | inhibition, % at 12.5 µM | hit rate 0.15% among 96,000 | AID 720574;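 active means mean replicate inhibition above about 25%, with at least 55% of replicates also reaching it, limit read from the data, passing the limit was not always enough; inconclusive means only one of those two conditions met; inactive means neither condition met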
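Material: N-terminal GST-fused human GASC-1 (KDM4C) fragment, residues 2-372. Input: 10 nM enzyme. Incubation: enzyme reaction 30 min, then detection 60 min, both room temperature. Doses: one test concentration per compound. Read-out basis: inhibition from TR-FRET ratio decrease. Detection: LANCE TR-FRET, excitation 340 nm, emissions 618 and 671 nm.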
IDH1 R132H inh – inhibitors of human IDH1 R132H; O75874; IDH1 R132H reductase, diaphorase/resazurin fluorescence, 60 min; inhibition, % at 10 µM; hit rate 0.18% among 70,000; in the data active means inhibition above about 34%; inconclusive means no clear call, values can overlap the other calls; inactive means below about 11%;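 further: 0% = DMSO and 100% = no enzyme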
Target sequence (O75874 whole entry R132H): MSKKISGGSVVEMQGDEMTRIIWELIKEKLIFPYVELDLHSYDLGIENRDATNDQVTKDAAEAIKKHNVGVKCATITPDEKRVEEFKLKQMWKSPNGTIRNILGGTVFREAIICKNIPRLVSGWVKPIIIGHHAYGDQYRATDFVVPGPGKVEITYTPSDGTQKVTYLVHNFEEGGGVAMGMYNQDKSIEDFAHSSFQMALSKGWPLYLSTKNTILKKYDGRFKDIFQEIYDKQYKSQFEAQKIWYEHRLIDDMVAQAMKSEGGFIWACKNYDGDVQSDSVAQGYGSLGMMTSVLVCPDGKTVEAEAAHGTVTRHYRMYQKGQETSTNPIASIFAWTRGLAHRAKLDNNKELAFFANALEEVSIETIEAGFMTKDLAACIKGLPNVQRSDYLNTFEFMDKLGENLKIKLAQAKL
T cruzi growth-1 – blocks T. cruzi growth in NIH3T3 culture; T. cruzi beta-gal in NIH3T3, GalScreen luminescence, 90 h; inhibition, % at 8.34 µM; hit rate 5.9% among 77,000;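 active means mean inhibition above about 93%, with at least 55% of replicates each passing it, limit read from the data, passing the limit was not always enough; inconclusive means only one of those two conditions holds; inactive means neither condition holds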
T cruzi growth-2 – blocks T. cruzi growth in NIH3T3 host cells. T. cruzi beta-gal in NIH3T3, GalScreen luminescence, 90 h. shares compounds with T cruzi growth-1. inhibition, % at 8.35 µM. AID 651739. hit rate 72% among 5,600;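 active means mean replicate inhibition above about 95% and at least 55% of replicates individually reaching it, limit read from the data; inconclusive means only one of the two criteria is met; inactive means neither criterion is met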
T cruzi growth-3 – inhibitors of T. cruzi proliferation; T. cruzi beta-gal in NIH3T3, GalScreen luminescence, 90 h; AID 651740; inhibition, % at 2.09 µM; shares compounds with T cruzi growth-1; hit rate 21% among 5,600;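 active means mean inhibition above about 95%, with at least 55% of replicates also reaching it, limit read from the data; inconclusive means meets just one of the two conditions; inactive means meets neither condition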;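 further: plate controls were neutral control median for no effect and positive control median for full effect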
3T3 cytotox – NIH/3T3 (mouse) viability loss; shares compounds with T cruzi growth-1; NIH/3T3 viability, CellTiter-Glo ATP luminescence, 90 h; cytotoxicity (signal decrease), % at 8.35 µM; hit rate 14% among 5,600;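 active means mean signal decrease across replicates above about 35% based on untreated-well scatter, with enough replicates individually passing, limit read from the data; inconclusive means no rule stated though some were filed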;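 further: 0% = median of neutral control wells and 100% = median of positive control wells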
NIH3T3 tox 2 – NIH/3T3 (mouse) viability loss; inhibition, % at 24.9 µM; hit rate 56% among 5,600; NIH/3T3 viability, CellTiter-Glo ATP luminescence, 90 h; shares compounds with T cruzi growth-1;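 active means mean loss of cell viability signal at or above a set limit, and enough replicates individually reaching it; inconclusive means meets only the mean limit or only the replicate share; inactive means meets neither condition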;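 further: 0% = median of neutral control wells and 100% = median of positive control wells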
An asterisk follows results filed as active; u = inconclusive; x = no result given; ! = repeats disagree. Shown are actives, neighbours in structure and some others; about 5.9% of the full set was active somewhere.

SMILES	Pf Dd2 inh	KDM4C inh	IDH1 R132H inh	T cruzi growth-1	T cruzi growth-2	T cruzi growth-3	3T3 cytotox	NIH3T3 tox 2
Cc1ccc(S(=O)(=O)Nc2ccc3c(c2)C(=O)N([C@@H](C)CO)C[C@@H](C)[C@H](CN(C)S(=O)(=O)c2ccccc2)OCCCC[C@@H](C)O3)cc1	-51	0	-2	105*	106*	72	7	23
C1=C(CN2CCOCC2)COc2c1cccc2OCC1CNCCO1 (stereo unspecified)	x	x	1	x	x	x	x	x
CC(=O)N1CCCCN2[C@@H](CO)[C@H](c3ccc(C#Cc4ccccc4F)cc3)[C@@H]2C1	-4	-2	x	88	x	x	x	x
C[C@H]1CN([C@@H](C)CO)S(=O)(=O)c2ccc(C3=CCCC3)cc2O[C@H]1CN(C)Cc1ccncc1	-34	4	1	105*	102*	92	19	31*
COc1ccc(S(=O)(=O)Nc2ccc3c(c2)C(=O)N([C@H](C)CO)C[C@H](C)[C@@H](CN(C)C(=O)Nc2ccc(C(F)(F)F)cc2)OCCCC[C@H](C)O3)cc1	-72	x	x	101*	109*	116*	10	13
COc1cccc(-c2ccc([C@H]3[C@@H](C#N)N(C(=O)Cc4ccccc4)[C@@H]3CO)cc2)c1	-65	-4	x	97*	110*	67	17	43*
C[C@H]1CCCCO[C@H](CN(C)S(=O)(=O)c2ccc(F)cc2)[C@@H](C)CN([C@@H](C)CO)C(=O)c2cc(NC(=O)C3CCCCC3)ccc2O1	-77	-1	4	86	x	x	x	x
CC(C)C#Cc1ccc([C@H]2[C@@H](C#N)N(C(=O)c3ccccn3)[C@@H]2CO)cc1	-22	2	x	u	104*	102*	9	5
C[C@@H]1CN([C@H](C)CO)C(=O)c2cc(C#CCC3CCCC3)cnc2O[C@H]1CN(C)C(=O)CC1CC1	-52	-1	-1	u	96*	23	19	83*
Cc1ccc(S(=O)(=O)N(C)C[C@H]2Oc3cc(C#CC4CCCC4)ccc3S(=O)(=O)N([C@H](C)CO)C[C@@H]2C)cc1	-55	-3	1	127*	100*	108*	11	51*
COc1ccc(-c2ccc3c(c2)[C@@H]2[C@@H](CCN2C(=O)Cc2cccnc2)[C@H](CO)N3C)cc1	-3	-1	x	76	x	x	x	x
CCCNC(=O)C[C@H]1C[C@@H]2c3cc(NC(=O)Nc4ccc(OC)cc4)ccc3O[C@@H]2[C@H](CO)O1	-2	-3	-1	34	x	x	x	x
Cc1ccccc1N1C(=O)CC(SCC(=O)Nc2ccccc2)C1=O (stereo unspecified)	x	x	0	x	x	x	x	x
C[C@H]1CN([C@@H](C)CO)S(=O)(=O)c2ccc(-c3ccncc3)cc2O[C@@H]1CN(C)C(=O)c1cccc(F)c1	-59	0	0	114*	92	67	8	u
CC(=O)Nc1ccc2c(c1)C(=O)N(C)[C@@H]1CC[C@@H](CC(=O)NCC3CCCCC3)O[C@H]1CO2	16	7	x	99*	10	29	2	-6
O=C(C[C@H]1C=C[C@@H](NC(=O)C2CC2)[C@@H](CO)O1)Nc1nccs1	-18	1	0	121*	78	11	-15	-1
Cc1cccc(S(=O)(=O)N2CCCCN3[C@H](C2)[C@@H](c2ccc(C#C[C@H](C)O)cc2)[C@@H]3CO)c1	-6	0	x	101*	102*	66	65*	27*
CC1(C)CC(=O)C2=C(C1)c1c(ccc3ncccc13)NC2C1CC=CCC1 (stereo unspecified)	x	x	-2	x	x	x	x	x
CC(C)CC#Cc1ccc2c(c1)O[C@@H](CN(C)Cc1ccccc1F)[C@H](C)CN([C@@H](C)CO)S2(=O)=O	-68	1	-2	56	x	x	x	x
N#C[C@@H]1N[C@@H](CO)[C@H]1c1ccc(C#CC2CCCC2)cc1	16	1	x	u	71	8	-26	-1
CCCC#Cc1ccc([C@H]2[C@@H](C#N)N(C(=O)CN3CCOCC3)[C@H]2CO)cc1	-14	-1	x	98*	103*	84	18	u
CCn1c(SCC(=O)Nc2cccc(C(C)=O)c2)nnc1-c1ccncc1	x	x	0	x	x	x	x	x
COC1OC(OC)C(O)(CC[C@@]2(O)[C@H](C)C[C@@H](O)C3[C@@](C)(CO)CCC[C@]32C)C1O (stereo partly specified)	x	x	0	x	x	x	x	x
C[C@@H]1CN([C@H](C)CO)C(=O)c2cc(N(C)C)ccc2O[C@@H](C)CCCCO[C@H]1CN(C)C(=O)Nc1ccc(C(F)(F)F)cc1	-60	-4	x	41	x	x	x	x
Cc1noc(C)c1S(=O)(=O)N(C)C[C@@H]1OCCCC[C@@H](C)Oc2ccc(NC(=O)Nc3ccc(F)cc3)cc2C(=O)N([C@H](C)CO)C[C@H]1C	-47	0	1	75	x	x	x	x
SMILES	Pf Dd2 inh	KDM4C inh	IDH1 R132H inh	T cruzi growth-1	T cruzi growth-2	T cruzi growth-3	3T3 cytotox	NIH3T3 tox 2
Cc1ccc(S(=O)(=O)N(C)C[C@H]2OCCCC[C@@H](C)Oc3ccc(NS(=O)(=O)c4cccs4)cc3C(=O)N([C@H](C)CO)C[C@H]2C)cc1	-69	0	x	u	90	31	-29	-39
COc1ccc(CN(C)C[C@H]2OCCCC[C@H](C)Oc3ccc(NC(=O)Nc4ccc(OC)cc4)cc3C(=O)N([C@H](C)CO)C[C@H]2C)cc1	-61	8	x	106*	103*	57	21	25*
Cc1cccc(S(=O)(=O)N2C[C@H]3[C@@H](c4ccccc42)[C@H](CO)N3CC2CCCC2)c1	-41	2	x	u	112*	72	7	u
C[C@H](O)C#Cc1ccc([C@H]2[C@H]3CN(S(=O)(=O)c4ccccc4)CCCCN3[C@H]2CO)cc1	-9	-1	x	u	97*	20	3	6
COCC(=O)N1CCCCN2[C@@H](CO)[C@@H](c3ccc(C#Cc4ccc(OC)cc4)cc3)[C@@H]2C1	-49	-1	x	71	x	x	x	x
O=C(CSc1nnc(-c2cccnc2)o1)c1ccc2c(c1)OCCO2	x	x	0	x	x	x	x	x
N#C[C@H]1[C@@H](c2ccc(C#CCC3CCCC3)cc2)[C@H](CO)N1C(=O)CN1CCOCC1	-28	-1	x	90	x	x	x	x
COc1ccc(-c2cnc3c(c2)C(=O)N([C@@H](C)CO)C[C@H](C)[C@H](CN(C)C(=O)CN(C)C)O3)cc1	26	-1	0	49	x	x	x	x
COc1ccc(NC(=O)Nc2cccc3c2O[C@H](CN(C)C(=O)Nc2ccc4c(c2)OCO4)[C@@H](C)CN([C@@H](C)CO)C3=O)cc1	-11	4	x	32	x	x	x	x
C[C@@H]1CN([C@@H](C)CO)C(=O)c2cc(N(C)C)ccc2O[C@@H](C)CCCCO[C@@H]1CN(C)Cc1ccc2c(c1)OCO2	-30	4	x	101*!	u	-25	0	11
C[C@@H]1CCCCO[C@@H](CN(C)Cc2ccc(Cl)c(Cl)c2)[C@@H](C)CN([C@@H](C)CO)C(=O)c2cc(NC(=O)Nc3ccccc3)ccc2O1	-39	0	x	73	x	x	x	x
CC1CCc2c(sc3ncn(CC(=O)Nc4c(C(C)C)cccc4C(C)C)c(=O)c23)C1 (stereo unspecified)	x	x	0	x	x	x	x	x
C[C@H]1CN([C@@H](C)CO)C(=O)c2cc(NS(=O)(=O)c3ccc(F)cc3)ccc2O[C@@H]1CN(C)Cc1ccc(Cl)c(Cl)c1	-7	2	0	u	101*	73	25	98*
COc1ccccc1NC(=O)N1CC[C@@H]2[C@H]1c1cc(-c3ccc(F)cc3)ccc1N(C)[C@@H]2CO	-13	0	x	112*	98*	107*	14	34*

Screening data deposited in PubChem BioAssay by Broad Institute.
